Data as given in ChEMBL document CHEMBL4145471, “New 1,5 and 2,5-disubstituted tetrazoles-dependent activity towards surface barrier of Candida albicans” (Eur J Med Chem, 2018).
The source made the active and inactive calls. The calls are words filed in the database; no cut-off is given here.

Columns and labels:
[1] = Toxicity in Galleria mellonella larvae assessed as survival at 16 ug/ml after 96 hrs relative to control; format: organism-based; details: in vivo
Method in brief: (§1)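 Uninfected larvae, groups of 10, injected with compound in RPMI at 256, 16 or 0.0313 µg/mL; PBS-injected larvae as controls. Kept at 37°C in darkness up to 96 h, monitored daily; death is no response to physical stimuli. Mobility, cocoon formation, melanization and survival scored as health index. Three independent experiments, samples in duplicate; Wilcoxon signed-rank test vs control.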

Candida albicans [2] = assay: Synergistic antifungal activity against Candida albicans ATCC 90028 at 1.25 ug/ml after 48 hrs in presence of 2.5 ug/ml fluconazol by checkerboard assay relative to control; format: functional
Method in brief: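 Checkerboard microdilution (M27-A3) on C. albicans ATCC 90028 in RPMI 1640: fluconazole (80-1.25 µg/mL) crossed with tetrazole (80-1.25 µg/mL final), incubated at 35°C for 48 h. Growth by OD405 at 18 and 48 h, endpoint taken as 100% inhibition. FIC index = sum of the two agents' FICs; <1 synergism, >1 antagonism.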

[3] = Toxicity in Galleria mellonella larvae assessed as survival at 0.0313 ug/ml after 96 hrs relative to control; format: organism-based; details: in vivo; method in brief: as §1
Candida albicans [4] = assay: Induction of apoptosis in Candida albicans ATCC 90028 protoplast assessed as early apoptotic cells at 16 ug/ml after 18 hrs Annexin V-FITC/propidium iodide staining based flow cytometry ( Rvb = 0.13 +/- 0.06%); format: functional
Candida albicans [5] = assay: Antifungal activity against Candida albicans ATCC 90028 assessed as total FIC index at 80 ug/ml in presence of fluconazol after 48 hrs by checkerboard-based XTT assay; format: functional
Method in brief: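 Checkerboard against strain ATCC 90028, inoculum per M27-A3: fluconazole 80-1.25 µg/mL on one axis, tetrazole 80-1.25 µg/mL on the other. Plates at 35°C for 48 h, then XTT metabolic reduction read at 475 nm (660 nm reference). Activity is the drop in mean absorbance against untreated growth control. FICs and their summed FIC index are taken at 50% reduction in metabolic activity.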

Candida albicans [6] = assay: Antifungal activity against Candida albicans ATCC 90028 assessed as growth inhibition at 100 ug/ml after 7 days in presence of sorbitol by M27-A3 microdilution method; format: functional, organism-based
Method in brief: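 Osmotic protection variant of M27-A3. Tetrazoles serially diluted (1.04-400 µg/mL) in Sabouraud dextrose broth; inoculum 1.7×10^3 CFU/mL in SDB with sorbitol at 0.8 M final. Plates at 35°C, read visually and at OD405 after 2 and 7 days; triplicate.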

Candida albicans [7] = assay: Induction of necrosis in Candida albicans ATCC 90028 protoplast at 16 ug/ml after 18 hrs Annexin V-FITC/propidium iodide staining based flow cytometry (reference value: 40.48 +/- 16.81%); format: functional
Candida albicans [8] = assay: Induction of apoptosis in Candida albicans ATCC 90028 protoplast assessed as late apoptotic cells at 16 ug/ml after 18 hrs Annexin V-FITC/propidium iodide staining based flow cytometry ( Rvb = 0.20 +/- 0.28%); format: functional
Candida albicans [9] = assay: Induction of apoptosis in Candida albicans ATCC 90028 biofilms assessed as detection of DNA ladder at 256 ug/ml after 10 mins by […]; format: functional, organism-based
Candida albicans [10] = assay: Antifungal activity against Candida albicans ATCC 90028 infected in Galleria mellonella larvae assessed as survival at 16 ug/ml treated for 30 to 60 mins post infection and measured after 48 hrs; format: functional, organism-based
Method in brief: (§2)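 G. mellonella larvae (195±17 mg, ethanol-disinfected) were given 10 µL C. albicans suspension into the last right proleg. A single 10 µL dose at 16 µg/mL in RPMI (diluted from 1600 µg/mL stock) went into the last left proleg, either 30 min or 1 h after infection or 1 h or 30 min before it. Survival was checked every 24 h for 2 days. Untreated infected larvae and PBS-injected larvae served as controls; ≥3 independent experiments, mean±SEM.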

Candida albicans [11] = assay: Antifungal activity against Candida albicans ATCC 90028 infected in Galleria mellonella larvae assessed as increase in health score at 16 ug/ml treated for 60 mins post infection measured after 48 hrs; format: functional, organism-based
Method in brief: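 Larvae (195±17 mg, ethanol-disinfected) were injected with 10 µL C. albicans into the last right proleg. Compound at 16 µg/mL in RPMI (10 µL) went into the last left proleg 30 min or 1 h after infection, or 1 h or 30 min before it. A health index was scored from mobility, cocoon formation, melanization and survival, with monitoring every 24 h for 2 days. Controls were infected and PBS-injected larvae.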

Candida albicans [12] = assay: Antifungal activity against Candida albicans ATCC 90028 infected in Galleria mellonella larvae assessed as survival at 16 ug/ml treated for 30 to 60 mins post infection; format: functional
Method in brief: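 Larvae (195±17 mg, ethanol-disinfected) injected with 10 µL C. albicans suspension into last right proleg; single 10 µL dose (16 µg/mL in RPMI, diluted from 1600 µg/mL stock) into last left proleg 30 min or 1 h later. Controls: infected untreated and PBS-injected. Survival monitored every 24 h for 2 days; health index scored. At least three independent experiments.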

Candida albicans [13] = assay: Antifungal activity against Candida albicans ATCC 90028 infected in Galleria mellonella larvae assessed as increase in health score at 16 ug/ml treated for 60 mins post infection measured after 18 hrs; format: functional, organism-based
Candida albicans [14] = assay: Antifungal activity against Candida albicans ATCC 90028 assessed as reduction in cell adherence to human Caco2 cells at 16 ug/ml preincubated for 2 hrs followed by compound washout and resuspended in RPMI medium measured after 18 hrs by colony counting assay relative to control; format: functional; design: scale not given: the % may be the effect or the level left
Method in brief: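 Yeasts grown 18 h in YEPD at 30°C, then exposed at 10^4/mL to compound in RPMI for 2 h at 35°C with shaking. Washed twice in PBS, resuspended in RPMI and added to Caco-2 monolayers (18 h culture in EMEM/10% FCS) for 2 h at 37°C, 5% CO2. Non-adherent cells rinsed off, Caco-2 lysed with water, and adherent yeasts counted as colonies on Sabouraud agar after 18 h at 30°C. Expressed as % of cells added versus untreated; three experiments.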

Candida albicans [15] = assay: Antifungal activity against Candida albicans ATCC 90028 infected in Galleria mellonella larvae assessed as increase in larvae survival at 16 ug/ml preincubated for 30 to 60 mins followed by fungal infection and measured every 24 hrs for 2 days; format: functional, organism-based; method in brief: as §2
Candida albicans [16] = assay: Induction of necrosis in Candida albicans ATCC 90028 biofilms assessed as loss of cell membrane integrity at 16 ug/ml after 18 hrs by propidium iodide/acridine orange staining based confocal laser scanning microscopic analysis; format: functional, organism-based
Method in brief: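 Caco-2-free model: the TR146 epithelial layer, 21 days post-seeding on filter inserts, was inoculated with 1.0–1.2×10^5/mL log-phase ATCC 90028 yeast. Biofilms were treated at 256, 16 or 0.0313 µg/mL for 18–48 h at 37°C in 5% CO2 and washed with PBS. Unfixed cells were stained with propidium iodide (5 µg/mL) and acridine orange, then imaged by confocal laser scanning microscopy.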

ClCCCn1nnnc1-c1ccccc1Cl
survival at 96 h [1]: 100%
growth inhibition (GI) (Candida albicans [2]): 99.64%
survival at 96 h [3]: 100%
Activity (Candida albicans [4]): 8%
fractional inhibitory concentration index (FICI) (Candida albicans [5]): >10
growth inhibition (GI) (Candida albicans [6]): inactive
Activity (Candida albicans [7]): 89.92%
Activity (Candida albicans [8]): 0.23%

CCOC(=O)CCn1nnc(-c2ccccc2)n1
Activity (Candida albicans [9]): inactive
survival at 96 h [1]: 100%
Activity (Candida albicans [10]): inactive
Activity (Candida albicans [11]): inactive
survival at 96 h [3]: 100%
Activity (Candida albicans [4]): 0.1%
Survival (Candida albicans [12]): <=18 hr
growth inhibition (GI) (Candida albicans [6]): Active
Activity (Candida albicans [7]): 97.03%
Activity (Candida albicans [13]): Active
Activity (Candida albicans [8]): 1.2%
Activity (Candida albicans [14]): 65.41%
Activity (Candida albicans [15]): Active
Activity (Candida albicans [16]): Active

Cc1ccc(-c2nnn(CCCN3CCOCC3)n2)cc1
growth inhibition (GI) (Candida albicans [2]): 99.23%
fractional inhibitory concentration index (FICI) (Candida albicans [5]): >6.25
Activity (Candida albicans [14]): 14.18%
